Test results taken from ChEMBL document CHEMBL4609978, “Synthesis and evaluation of 2'-dihalo ribonucleotide prodrugs with activity against hepatitis C virus” (Bioorg Med Chem, 2020).
In brackets after ≈: the same amount, converted by molar mass.

Columns and labels:
[1] = Prodrug conversion in Beagle dog liver assessed as nucleotide triphosphate level at 5 mg/kg, po qd for 4 days and measured at 24 hrs post-last dose by LC-MS/MS analysis; type: ADME, organism-based, Canis lupus familiaris; conditions: in vivo
[2] = Stability in human plasma assessed as parent compound remaining after 4 hrs; type: ADME, cell-free; conditions: read-out: Stability
In short: (§1)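 Prodrug incubated 4 h at 37 °C in dog or human plasma; result given as percent parent remaining.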

[3] = Intrinsic clearance in dog hepatocytes; type: ADME, cell-based, Canis lupus familiaris, Hepatocyte; conditions: read-out: CLH (converted)
Hepatitis C virus [4] = assay: Antiviral activity against HCV genotype 1b Con1 infected in human HuH7 replicon cells assessed as inhibition of viral replication after 3 days by luciferase reporter gene assay; type: functional, organism-based, Hepacivirus hominis; conditions: subtype 1b Con1, Huh-7, 72 h
In short: (§2)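 Stable subgenomic replicon cell lines (genotype 1a-H77 or 1b-Con1) carrying a luciferase reporter; compounds added in DMEM with 5% FBS, cells incubated 3 days with or without compound, then lysed and luciferase activity read; EC50 from nonlinear regression fit to 4-parameter logistic equation.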

[5] = Prodrug conversion in Beagle dog liver assessed as nucleotide triphosphate level at 5 mg/kg, po administered as single dose measured after 24 hrs by LC-MS/MS analysis; type: ADME, organism-based, Canis lupus familiaris; conditions: in vivo
[6] = Prodrug conversion in Beagle dog liver assessed as nucleotide triphosphate level at 5 mg/kg, po co-dosed with 5 mg/kg sofosbuvir measured after 24 hrs by LC-MS/MS analysis; type: ADME, organism-based, Canis lupus familiaris; conditions: in vivo
In short: (§3)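 Beagle dogs (3 per time point) given single oral prodrug 5 mg/kg in EtOH:PEG-400:Phosal 53 MCT (10:30:60, w/w), cassette-dosed with sofosbuvir 5 mg/kg as internal standard; liver biopsies at 4 or 24 h, flash frozen, triphosphate measured by LC-MS/MS.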

Hepatitis C virus [7] = assay: Antiviral activity against HCV genotype 1a H77 infected in human HuH7 replicon cells assessed as inhibition of viral replication after 3 days by luciferase reporter gene assay; type: functional, organism-based, Hepacivirus hominis; conditions: subtype 1a H77, Huh-7, 72 h; in short: as §2
[8] = Unbound drug level in human plasma; type: ADME, cell-free
[9] = Intrinsic clearance in human hepatocytes; type: ADME, cell-based, Hepatocyte; conditions: read-out: CLH (converted)
[10] = Aqueous solubility of compound in pH 7.4 phosphate buffer; type: physicochemical
[11] = Prodrug conversion in human primary hepatocytes assessed as nucleotide triphosphate level at 100 uM incubated for 4 hrs and followed by compound washout for 20 hrs and measured following 24 hrs incubation period by LC-MS/MS analysis; type: ADME, cell-based, Hepatocyte
In short: (§4)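 Cryopreserved primary human hepatocytes plated ~55,000 viable cells/well on collagen, medium changed after 4–6 h to Williams E maintenance medium with Geltrex 0.35 mg/mL, overnight at 37 °C; prodrug 100 µM for 4 h, then washed; second plate held a further 20 h drug-free; cells washed with ice-cold HBSS, triphosphate measured by LC-MS/MS at 4 or 24 h.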

[12] = Stability in dog plasma assessed as parent compound remaining after 4 hrs; type: ADME, cell-free, Canis lupus familiaris; conditions: read-out: Stability; in short: as §1
[13] = Prodrug conversion in human primary hepatocytes assessed as nucleotide triphosphate level at 100 uM incubated for 4 hrs followed by compound wash-out for 20 hrs and measured following 4 hrs incubation period by LC-MS/MS analysis; type: ADME, cell-based, Hepatocyte; in short: as §4
[14] = Unbound drug level in dog plasma; type: ADME, cell-free, Canis lupus familiaris
[15] = Prodrug conversion in Beagle dog liver assessed as nucleotide triphosphate level at 5 mg/kg, po administered as single dose measured after 4 hrs by LC-MS/MS analysis; type: ADME, organism-based, Canis lupus familiaris; conditions: in vivo
Hepatitis C virus [16] = assay: Antiviral activity against HCV genotype 1b Con1 over expressing CES1 infected in human HuH7 replicon cells assessed as inhibition of viral replication after 3 days by luciferase reporter gene assay; type: functional, organism-based, Hepacivirus hominis; conditions: subtype 1b Con1, Huh-7, 72 h
[17] = Distribution coefficient, logD of compound by HT-LCMS analysis; type: physicochemical; conditions: octanol/water
[18] = Prodrug conversion in human primary hepatocytes assessed as increase in nucleotide triphosphate level at 100 uM incubated for 4 hrs followed by compound wash-out for 20 hrs and measured following 4 hrs incubation period by LC-MS/MS analysis relative to sofosbuvir; type: ADME, cell-based, Hepatocyte
[19] = Prodrug conversion in Beagle dog liver assessed as nucleotide triphosphate level at 5 mg/kg, po co-dosed with 5 mg/kg sofosbuvir measured after 4 hrs by LC-MS/MS analysis; type: ADME, organism-based, Canis lupus familiaris; conditions: in vivo; in short: as §3
[20] = Prodrug conversion in Beagle dog liver assessed as nucleotide triphosphate level at 5 mg/kg, po qd for 4 days co-dosed with 5 mg/kg sofosbuvir and measured at 24 hrs post-last dose by LC-MS/MS analysis; type: ADME, organism-based, Canis lupus familiaris; conditions: in vivo
In short: (§5)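 Beagle dogs (3 per time point) dosed orally once daily for 4 days with prodrug (1 or 5 mg/kg) in EtOH:PEG-400:Phosal 53 MCT (10:30:60, w/w) together with sofosbuvir 5 mg/kg; liver biopsy 24 h after final dose, flash frozen, triphosphate by LC-MS/MS.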

[21] = Prodrug conversion in Beagle dog liver assessed as nucleotide triphosphate level at 1 mg/kg, po qd for 4 days co-dosed with 5 mg/kg sofosbuvir and measured at 24 hrs post-last dose by LC-MS/MS analysis; type: ADME, organism-based, Canis lupus familiaris; conditions: in vivo; in short: as §5
[22] = Prodrug conversion in Beagle dog liver assessed as increase in nucleotide triphosphate level at 5 mg/kg, po co-dosed with 5 mg/kg sofosbuvir measured after 24 hrs by LC-MS/MS analysis relative to sofosbuvir; type: ADME, organism-based, Canis lupus familiaris; conditions: in vivo; in short: as §3
[23] = Prodrug conversion in Beagle dog liver assessed as increase in nucleotide triphosphate level at 5 mg/kg, po co-dosed with 5 mg/kg sofosbuvir measured after 4 hrs by LC-MS/MS analysis relative to sofosbuvir; type: ADME, organism-based, Canis lupus familiaris; conditions: in vivo; in short: as §3

Structure (SMILES)	Drug metabolism [1] [µM]	remaining at 4 h [2] [%]	CLint scaled [3] [mL/min/kg]	EC50 (Hepatitis C virus [4]) [nM]	Drug metabolism [5] [µM]	Drug metabolism [6] [µM]	EC50 (Hepatitis C virus [7]) [nM]	fraction unbound [8]	CLint scaled [9] [mL/min/kg]	solubility [10] [µM]	Drug metabolism [11] [µM]	remaining at 4 h [12] [%]	Drug metabolism [13] [µM]	fraction unbound [14]	Drug metabolism [15] [µM]	EC50 (Hepatitis C virus [16]) [nM]	logD [17]	fold change (FC) [18]	Drug metabolism [19] [µM]	further results
CCOC(=O)C(C)(C)N[P@](=O)(OC[C@H]1O[C@@H](n2ccc(=O)[nH]c2=O)[C@](Cl)(Br)[C@@H]1O)Oc1ccccc1	2.89	100	200	952	2.1	5.44	644	0.24	268	> 200	203	86	2818	0.133	8.83	154	3.11	30 to 40	15.03	Drug metabolism [20]: 11.1 µM
CCOC(=O)C(C)(C)N[P@](=O)(OC[C@H]1O[C@@H](n2ccc(=O)[nH]c2=O)[C@@](F)(Br)[C@@H]1O)Oc1ccccc1	8.18	98	123	434	42.7	6.64	259	0.473	132	519 (≈ 308 µg/mL)	736	100	3600	0.317	43.3	69	2.86	30 to 40	7	Drug metabolism [21]: 10.7 µM; fold change (FC) [22]: 5 to 6; fold change (FC) [23]: 5 to 6
